The assay deals with HEp-2 RSV CPE, time of addition, CellTiter-Glo viability. Kind of assay: RSV inhibitor time-of-addition profiling, late-stage follow-up, mechanism study for RSV inhibitor project, cell-based, set 2 (AID 602159). To be noted: at 25 µM, stronger effect = higher value. The gist of the method:
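Material: HEp-2 cell monolayers infected with respiratory syncytial virus | Reagent: RSV Long, MOI 0.12 | Dosing: 25 µM single dose, 0.5% DMSO | Schedule: Compound dosing 1 h pre- to 24 h post-infection, six-day incubation | Technique: CellTiter-Glo luminescence | Read-out: % cell viability per addition time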

Where [1] appears, read: measured here: added 1 h before infection.
The mark [2] stands for this setting: measured here: added 1 h post infection.
Where [3] appears, read: measured here: added 12 h post infection.
Setting [4] is: measured here: added 24 h post infection.

For orientation: viability means a per cent measure of how many cells are alive, often set against a control.

As to `COCCCNC(=O)c1ccc(Cn2c(=O)c3ccccc3n(Cc3ccc(C(C)C)cc3)c2=O)cc1`, the viability (added at infection) is 44%. For the setting “added 21 h post infection”, the viability worked out at 38.8%. This molecule also gave a viability under setting [1] of 49.5%. In addition, under setting [2], the viability was determined as 42.9%. The molecule further showed a viability under setting [3] of 43.8%. This molecule displayed a viability under setting [4] of 31.1%.

Regarding `CN(C)c1ccc(Cn2c(=O)n(Cc3ccc(C(=O)NCC4COC4)cc3)c(=O)c3ccccc32)cc1`, the viability (added at infection) is 91.3%. Under “added 21 h post infection”, this molecule displayed a viability of 96.4%. The viability under setting [1] amounted to 90.1%. Besides, the viability under setting [2] came out at 91.6%. Under setting [3], this molecule gave a viability of 73.2%. This molecule also displayed a viability under setting [4] of 78.7%.

Take `COCCCNC(=O)c1ccc(Cn2c(=O)c3ccccc3n(Cc3ccc([N+](=O)[O-])cc3)c2=O)cc1`: the viability (added at infection) was 72.1%. This molecule displayed a viability (added 21 h post infection) of 80.1%. Also, under setting [1], the viability is 52.3%. Besides, under setting [2], the viability was found to be 70.2%. In addition, the viability under setting [3] was 81.9%. The molecule also gave a viability under setting [4] of 68%.
